Source: PubChem BioAssay (several laboratories)
The list is not random: actives were taken first. Their share in the collection is about 4.9%.
STAT1 activator: STAT1 signaling activation; hit rate 2.6% among 200,000; activation (% of control), % at 5.5 µM; AID 932; NIH 3T3 STAT1-luciferase reporter, IFN-gamma, luminescence; 100% = IFN-gamma alone, no compound;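 active = activation above the screen-wide mean activation plus 3 SD, cut at about 130% in these data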;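 also: raw ratio to IFN-gamma control signal so 100% means no change and 0% no light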
NF-kB expr up: NF-kB expression increase, human neuronal cells. fold change at 12.5 µM. NF-kB reporter expression; hits give high values. hit rate 1.6% among 190,000; in the data active = fold change above about 3.3
APP 5'UTR act: APP 5'UTR luciferase reporter activation. SH-SY5Y APP 5'UTR luciferase reporter, luminescence; zero percent = DMSO vehicle wells. activation, % at 2 µM. hit rate 1% among 190,000. AID 1276;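 active = activation above a set limit, based on mean plus 3 SD of controls, cut at about 140% in these data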
STAT3 activator: activators of IL-6 induced STAT3 signaling. activation (% of control), % at 5.6 µM. AID 871. U3A cells, IL-6 STAT3-luciferase reporter, luminescence; 100% = signal with IL-6 EC80 alone. hit rate 0.91% among 190,000;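 active = activation above the screen-wide mean of compound activation plus 3 SD, cut at about 130% in these data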;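 also: 0% = background luminescence of wells with medium and substrate only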
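Test system: Human STAT1-deficient U3A cells with stable STAT3-luciferase reporter | Also added: Interleukin-6, 33 ng/mL | Timing: Compound pre-incubation 1 h before IL-6, then 6 h stimulation at 37 °C | Technique: Luciferase reporter luminescence | Read-out: Percent of IL-6-only median luminescence | Benchmarks: IL-6-only wells as 100% reference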
STAT1 inh: reduces IFN-gamma driven STAT1 reporter signal; inhibition, % at 5.5 µM; hit rate 0.35% among 200,000; NIH 3T3 STAT1-luciferase reporter, luminescence; AID 920;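 active = inhibition above a set limit, the mean inhibition across all tested compounds plus 3 SD, cut at about 34% in these data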;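 also: 0% = IFN-gamma with DMSO and 100% = IFN-gamma with 300 µM nifuroxazide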
STAT3 inh-1: reduces IL-6 driven STAT3 reporter signal. inhibition, % at 5.5 µM. hit rate 0.89% among 190,000. U3A cells, IL-6 STAT3-luciferase reporter, luminescence; host cell line lacks STAT1;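 active = inhibition above the mean inhibition across all screened compounds plus 3 SD, cut at about 44% in these data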;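 also: 0% = DMSO only wells and 100% = 100 µM nifuroxazide control wells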
STAT3 inh-2: confirmation of STAT3 signaling inhibitors; inhibition, % at 5.7 µM; AID 1265; shares compounds with STAT3 inh-1; hit rate 45% among 1,200; U3A cells, IL-6 STAT3 luciferase reporter, luminescence; cell line lacks STAT1;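 active = inhibition above the hit cutoff computed for the primary STAT3 screen, cut at about 44% in these data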;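 also: 0% = IL-6 plus DMSO and 100% = IL-6 plus nifuroxazide control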
NFkB inh 2: NF-kappaB inhibition in STAT3 inhibitor counter-screen; AID 1308; HEK293T NF-kB luciferase reporter, TNF-alpha induced; hit rate 36% among 1,200; inhibition, % at 5.7 µM; shares compounds with STAT3 inh-1;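 active = inhibition above the mean of solvent-only control wells plus 3 SD, cutoff set per campaign, cut at about 13% in these data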;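 also: 0% = TNF-alpha with DMSO and 100% = TNF-alpha with MG high control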
STAT1 inh 2: STAT1 inhibition in STAT3 inhibitor counter-screen. NIH 3T3 STAT1-luciferase reporter, IFN-gamma induced, luminescence. AID 1317. inhibition, % at 5.7 µM. hit rate 27% among 1,200. shares compounds with STAT3 inh-1;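 active = inhibition above the mean plus 3 SD of solvent-only control wells, limit set per screening run, cut at about 16% in these data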;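 also: 0% = DMSO with IFN-gamma and 100% = nifuroxazide control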
An asterisk follows results filed as active; . = not tested or not shown.

SMILES	STAT1 activator	NF-kB expr up	APP 5'UTR act	STAT3 activator	STAT1 inh	STAT3 inh-1	STAT3 inh-2	NFkB inh 2	STAT1 inh 2
c1cncc(-c2nc(NCc3ccco3)c3ccccc3n2)c1	104	0.8	-4	125	-4	-26	.	.	.
CS(=O)(=O)Nc1cccc(C2=NN(S(C)(=O)=O)C(c3ccc4c(c3)OCO4)C2)c1 (stereo not drawn)	125	1.9	9	113	-28	-12	.	.	.
Cc1ccccc1NC(=O)c1cnc2ccccn2c1=O	85	1.8	104	44	17	72*	36	-6	-77
C=CCOc1ccc(Br)cc1CNCCCN1CCOCC1	106	0.95	-1	109	-7	-6	.	.	.
Cc1ccc(N2C(=O)c3ccccc3C2O)nc1 (stereo not drawn)	99	1.3	113	40	2	74*	44*	8	-21
c1ccc2c(c1)[nH]c1nc3nncn3nc12	97	0.99	1	101	3	2	.	.	.
Cc1ccc(O)c(NC(=O)c2ccco2)c1	120	2.6	59	109	-21	-7	.	.	.
COc1cccc(N2CCN(c3c4c(nc5ncnn35)CCC4)CC2)c1	93	1.1	-6	56	8	56*	43*	12	17*
COc1ccc(C2CC(c3ccccc3)=NN2C(=O)COC(=O)c2cc(S(=O)(=O)N3CCOCC3)ccc2F)cc1 (stereo not drawn)	101	1.2	-2	97	-1	8	.	.	.
CCOc1ccc(NC(=O)CC(c2ccccc2)c2ccc(F)cc2)cc1 (stereo not drawn)	101	1.3	5	107	-1	-5	.	.	.
Cc1cnc(NC(=O)C2COc3ccccc3O2)s1 (stereo not drawn)	107	2.6	144*	45	-7	71*	41	-29	-97
CC(C)c1ccc(NC(=O)c2csnn2)cc1	146*	7.6*	87	64	-50	45*	8	-21	-79
Cc1cc(=O)n2[nH]c(-c3ccc(F)cc3)cc2n1	123	2.4	22	100	-25	4	.	.	.
O=C(NC(=S)Nc1ccc(N2CCCCC2)c(Cl)c1)c1ccc2c(c1)OCCO2	96	0.68	58	52	4	64*	66*	22*	4
CCOc1cc(C2Nc3ccccc3C(=O)N2c2ccccc2)ccc1O (stereo not drawn)	103	1.3	30	104	-3	-1	.	.	.
O=C(COc1ccccc1Br)Nc1ccccc1C(F)(F)F	119	1.5	14	89	-23	16	.	.	.
Cc1ccc(C)c(C(=O)COC(=O)c2cccc(N3C(=O)c4c(C)nc5ccccc5c4C3=O)c2)c1	110	0.42	141*	60	-11	50*	45*	29*	44*
Cc1nc2ccccc2n1CC(O)COCC1CC=CCC1 (stereo not drawn)	84	0.73	-13	63	14	44*	40	-1	11
c1ccc(-c2noc(C34CC5CC(CC(C5)C3)C4)n2)cc1	104	1.6	-8	100	-5	4	.	.	.
CCOC(=O)Cc1csc(SCC(=O)c2c(N)n(CC(C)C)c(=O)n(C)c2=O)n1	86	0.59	2	51	15	64*	52*	13	15
COc1ccccc1-c1nc2s/c(=C\c3cccs3)c(=O)n2n1	101	0.81	-5	115	0	-10	.	.	.
Cc1cc2nc(N3C(=O)CNC3=S)sc2cc1C	104	3.2	91	62	-5	48*	10	-16	-87
O=C(Nc1ccc(Br)cc1)c1ccc(F)c(S(=O)(=O)NCc2cccs2)c1	84	0.73	0	52	17	57*	69*	17*	16*
COc1cccc(NC(=O)Nc2ccncc2)c1	97	1.2	6	94	2	12	.	.	.
Cn1cc(C(=O)Nc2ccc3c(c2)CCC3)cn1	111	0.99	42	102	-12	-4	.	.	.
SMILES	STAT1 activator	NF-kB expr up	APP 5'UTR act	STAT3 activator	STAT1 inh	STAT3 inh-1	STAT3 inh-2	NFkB inh 2	STAT1 inh 2
Cc1cc(C(=O)CSc2nnc(-c3cccc(F)c3)n2N)c(C)n1Cc1ccc2c(c1)OCO2	88	0.79	8	65	14	47*	39	13	10
CN(C)S(=O)(=O)Oc1cccc(C(=O)Nc2ccc(Cl)cc2)c1	109	5.3*	141*	48	-10	71*	56*	-11	-50
CCC(C)NC(=S)Nc1ccc(C(=O)OC)cc1 (stereo not drawn)	88	.	26	56	13	55*	53*	11	6
c1ccc(CN=C2NN=C(c3cc4ccccc4o3)CS2)cc1	111	1.4	18	102	-12	2	.	.	.
Cc1cc(C)n2cc(CSc3nncn3C)nc2n1	100	1.1	6	98	-1	7	.	.	.
O=C(N/N=C/c1cc([N+](=O)[O-])c(N2CCOCC2)cc1N1CCOCC1)c1cccnc1	99	1.2	-12	92	1	20	.	.	.
O=C(NC1CC1)c1cc2c(s1)-c1ccccc1OC2	120	1.9	75	46	-22	71*	63*	-7	-42
CCn1c(=O)c(C)nn2c3ccccc3nc12	108	1	-12	97	-8	10	.	.	.
COc1cccc(/C=N/Nc2nccnc2Cl)c1O	102	6.2*	-51	34	-4	83*	21	24*	-8
COc1ccc(CC(=O)Nc2ccc(-c3noc(-c4cccc(OC)c4)n3)cc2)cc1	91	1.2	-3	89	10	15	.	.	.
Nc1nc2c(Cl)ccc(Cl)c2s1	84	1.2	-6	65	16	46*	40	-7	-14
NC(=O)c1ccsc1NC(=O)c1ccc(N2CCCC2=O)cc1	90	1.2	175*	51	10	62*	13	-24	-100
CC1=NC(=O)C(N=Nc2cccc(C(=O)O)c2)N1c1ccccc1 (stereo not drawn)	74	9.5*	87	45	29	65*	41	18*	-30
c1c2c(cc3sc(N4CCCCC4)nc13)OCO2	90	3.8*	206*	53	11	62*	34	-1	-56
COc1ccc(C(=O)NCc2nnc(SC)n2Cc2ccccc2)cc1	103	0.98	16	101	-5	5	.	.	.
